# Assay outcomes: PubChem BioAssay, The Scripps Research Institute Molecular Screening Center
# Only some compounds are listed: those with a hit (about 1.6% of all), similar ones and a draw of the others.
# TDP2 absorb: human TDP2 enzyme inhibitors, primary screen, biochemical, epi absorbance, recombinant enzyme; T5PNP hydrolysis, p-nitrophenol absorbance 415 nm; inhibition, % at 12.8 µM; 370,000 compounds, 0.34% hits; AID 720702, 2013;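 active = inhibition above the mean of all tested compounds plus 3 SD, set per campaign, cut at about 25% in these data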;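 also: 0% = DMSO with enzyme and 100% = buffer with substrate but no TDP2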
#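 Assay system: recombinant human TDP2 / Reagent: T5PNP substrate at 5 mM, a TopII-DNA adduct mimic / Measured by: epi absorbance from released p-nitrophenol / Evaluation: % inhibition relative to enzyme-containing and enzyme-free wells / Control set: enzyme-free and DMSO wells / Replicates: each compound tested once, singlicate / Schedule: enzyme reaction with compound for 2 h at 37 °C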
# MBD2 DNA inh: inhibitors of MBD2 binding to methylated DNA, primary screen, biochemical, TR-FRET, DNA-binding domain, human; 370,000 compounds, 0.31% hits; MBD2 binding to methylated oligonucleotide; inhibition, % at 4.4 µM; Methyl-CpG-binding domain protein 2 (Homo sapiens), Q9UBB5; AID 686964, 2013; in the data active = inhibition above about 13%
# LEDGF integ inh: blockers of LEDGF/p75-dependent integrase strand transfer – biochemical, TR-FRET, high throughput, primary screen; TR-FRET IN-LEDGF/p75 DNA integration, Eu/Cy5; inhibition, % at 3.7 µM; 370,000 compounds, 0.64% hits; AID 743269, 2014;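 active = inhibition above the screen-wide mean plus 3 SD, cut at about 13% in these data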;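 also: signal is the Cy5 over europium emission ratio at 671 and 618 nm; 0% = plate median of compound wells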
# UHRF1 MBD2 ctr: UHRF1 methylated DNA binding inhibitors, primary screen, counter-screen for MBD2 inhibitor project, biochemical, TR-FRET, human UHRF1, single concentration | E3 ubiquitin-protein ligase UHRF1 (Homo sapiens), Q96T88 | UHRF1 binding to methylated oligo | inhibition, % at 4.4 µM | 370,000 compounds, 0.75% hits; in the data active = inhibition above about 21%;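 also: UHRF1 SRA domain binding a hemimethylated CpG hairpin DNA probe; 0% = median of test compound wells and 100% = reference inhibitor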
# Target sequence (Q96T88 whole entry, looked up, the tested form may be a part): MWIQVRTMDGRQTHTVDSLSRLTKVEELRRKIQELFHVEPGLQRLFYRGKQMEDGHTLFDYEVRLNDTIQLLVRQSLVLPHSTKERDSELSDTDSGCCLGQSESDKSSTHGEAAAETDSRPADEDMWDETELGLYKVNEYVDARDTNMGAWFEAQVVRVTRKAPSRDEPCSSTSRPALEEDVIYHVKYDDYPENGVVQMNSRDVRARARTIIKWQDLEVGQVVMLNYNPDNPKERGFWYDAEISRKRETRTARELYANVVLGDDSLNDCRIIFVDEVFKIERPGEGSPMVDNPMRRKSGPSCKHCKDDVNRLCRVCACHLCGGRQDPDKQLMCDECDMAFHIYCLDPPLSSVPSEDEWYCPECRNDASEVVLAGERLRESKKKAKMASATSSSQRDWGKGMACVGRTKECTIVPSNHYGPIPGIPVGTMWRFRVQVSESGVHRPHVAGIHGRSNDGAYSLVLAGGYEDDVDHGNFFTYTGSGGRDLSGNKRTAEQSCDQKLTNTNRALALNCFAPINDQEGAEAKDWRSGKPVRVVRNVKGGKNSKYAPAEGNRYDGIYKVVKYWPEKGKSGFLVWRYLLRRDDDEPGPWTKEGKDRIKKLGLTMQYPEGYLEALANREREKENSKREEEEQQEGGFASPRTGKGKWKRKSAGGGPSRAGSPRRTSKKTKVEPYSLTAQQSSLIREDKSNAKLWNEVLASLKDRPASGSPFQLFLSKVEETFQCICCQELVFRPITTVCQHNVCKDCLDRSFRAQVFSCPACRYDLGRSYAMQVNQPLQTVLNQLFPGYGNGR
# IN multimer up: HIV-1 IN multimer formation enhancers, counter-screen for LEDGF/p75 integration inhibitor project, biochemical, TR-FRET. shares compounds with LEDGF integ inh. TR-FRET HIV-1 integrase multimerization. activation, % at 7.7 µM. 2,000 compounds, 17% hits. AID 1053131, 2014; in the data active = activation above about 8.9%
# TRFRET interf: TR-FRET optical interference artefacts, confirmation, artefact control for LEDGF/p75-dependent integration inhibitor project, biochemical, HIV-1 IN multimerization; shares compounds with LEDGF integ inh; TR-FRET optical interference counterscreen; inhibition, % at 7.7 µM; 2,000 tested, under 10 active; AID 1053135, 2014;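 active = inhibition above the mean over all tested compounds plus 3 SD, which no compound reached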;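 also: 0% = integrase with antibodies and DMSO and 100% = antibodies without integrase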
# IN-LEDGF confirm: inhibitors of HIV-1 IN-LEDGF/p75 DNA integration, confirmation, biochemical, TR-FRET. 2,000 compounds, 36% hits. inhibition, % at 3.7 µM. shares compounds with LEDGF integ inh. AID 1053136, 2014. TR-FRET LEDGF/p75-dependent HIV-1 integration; in the data active = inhibition above about 14%
# Numbers without * were called inactive; x = no result given.
SMILES,TDP2 absorb,MBD2 DNA inh,LEDGF integ inh,UHRF1 MBD2 ctr,IN multimer up,TRFRET interf,IN-LEDGF confirm
CCN(CC)C(=O)[C@H]1C[C@H](CC(=O)NCCc2ccccn2)C(=O)N2CCc3c([nH]c4cc(-c5ccco5)ccc34)[C@]12C,-2,-3,65*,0,0,-1,-5
COC(=O)CCCC1=CC2=CC(=O)C(C)(OC(=O)c3cccs3)C(=O)C2=CN1CCc1ccccn1 (stereo not drawn),9,-9,2,-6,x,x,x
CN(C(=O)c1ccccc1OCc1ccc(F)cc1)c1c(N)n(Cc2ccccc2)c(=O)[nH]c1=O,3,1,55*,2,-1,7,-5
O=[N+]([O-])c1ccc2c(c1)nc1n2CCN(c2ccccc2)C1,-2,2,17*,1,0,-1,7
CCCCNC(=O)C[C@H]1C[C@@]2(C(=O)OC)C(=C[C@H](COCc3ccccc3)O[C@@H]2C)N(CCC2=CCCCC2)C1=O,-2,0,-3,-1,x,x,x
Cc1oc2c(c1C(=O)O)C(=O)c1ccccc1C2=O,11,-13,7,-7,x,x,x
CCOC(=O)Cc1nc(N2CCN(CCO)CC2)c2c(C)c(C(=O)OCC)sc2n1,-5,-2,-6,1,x,x,x
CCCCC(=O)NC(=S)Nc1ccccc1C(=O)Nc1ccccc1,-7,-4,-3,-1,x,x,x
COc1cc(N)c2ncccc2c1Cl,47*,-19,44*,5,-1,3,6
O=C(N/N=C/c1cccnc1)c1cc(O)c(O)c(O)c1,15,1,38*,15,35*,-125,20*
COCCCN1C(=O)[C@H](CC(=O)N2CCOCC2)[C@]2(C(=O)OC)CCCCC=C12,5,2,0,0,x,x,x
CC(C)C[C@H]1CN([C@@H](Cc2ccccc2)CN2CCC[C@H]2CN2C(=O)C(=O)NC[C@@H]2Cc2ccccc2)C(=O)C(=O)N1CC1CCCCCC1,-8,0,21*,3,1,-4,1
Cc1ccc(Cc2c(-c3ccc(Br)cc3)nc3ccc(Cl)cn23)cc1,8,-3,14*,-1,0,1,0
Cc1nnc(SCC(=O)Nc2ccc(Cl)cn2)n1Cc1ccccc1,1,-1,16*,-1,0,-1,0
CCOC(=O)CC[C@@]1(C(=O)OCC)C[C@@H](CC(=O)NCc2ccc(C)o2)C(=O)N2CCCC=C21,2,4,-3,0,x,x,x
Cc1ccc(S(=O)(=O)NC2=NCN(CCN3CCOCC3)CN2)cc1,3,0,22*,0,-1,4,-1
COc1ccc(C(C)(NC(C)=O)c2nc(-c3cccc(C(F)(F)F)c3)cs2)cc1 (stereo not drawn),-2,0,16*,-1,-1,3,-9
CC(/C=N/NC(=O)Cc1cccn1C)=C\c1ccco1,4,9,37*,21*,1,-5,6
COCc1[nH]nc2c1C(c1ccccc1)N(Cc1ccccc1)C2=O (stereo not drawn),-6,-3,4,1,x,x,x
O=C(NCc1cccc(CNC(=O)C(=O)NCC2CCCO2)c1)C(=O)NCC1CCCO1 (stereo not drawn),-6,-1,-2,1,x,x,x
CCOc1ccc(NC(=O)CN(C)C(=O)c2csc3c2CCCC3)cc1OCC,-2,-2,-2,6,x,x,x
Cc1cc(=O)oc2cc3c(cc12)OCCO3,2,1,29*,-1,-4,13,0
O=[N+]([O-])c1ncccc1OCCOc1ccc(Cl)cc1Cl,4,4,-1,1,x,x,x
COC(=O)c1cc2c(c3c4cc(F)ccc4n(S(=O)(=O)c4cccc(C)c4)c13)C(=O)N(Cc1ccc(N(C)C)cc1)C2,9,-2,0,-2,x,x,x
COC(=O)[C@]12C[C@H](CC(=O)NCc3ccccc3)C(=O)N(CCc3ccc(OC)c(OC)c3)C1=C[C@H](COCc1ccccc1)O[C@@H]2C,7,-1,-3,-2,x,x,x
SMILES,TDP2 absorb,MBD2 DNA inh,LEDGF integ inh,UHRF1 MBD2 ctr,IN multimer up,TRFRET interf,IN-LEDGF confirm
O=C(CSc1nnc(-c2ccccn2)n1-c1ccccc1)c1ccc(Cl)c(Cl)c1,-1,-3,0,1,x,x,x
COc1ccc(CCNC(=O)Cc2cccs2)cc1OC,0,-4,22*,1,1,-3,4
CCCN1CCS(=O)(=O)N(Cc2cn(Cc3ccc(C)cc3)nn2)C(C(=O)OC)C1 (stereo not drawn),-7,7,2,13,x,x,x
Oc1ccc(/C=N/N(c2ccccc2)c2ccccc2)c(O)c1O,1,0,26*,-3,-1,6,16*
O=C1N(CCCO)CCC12CCC(c1ccccc1)CC2 (stereo not drawn),-1,1,-5,-1,x,x,x
CN(C)Cc1cc(O)c(CN(C)C)cc1O,14,-1,24*,15,5,-17,30*
Cn1cc(CC(=O)Nc2ccc(Nc3cccnc3)c(Br)c2)c2ccccc21,1,-1,-2,-3,x,x,x
Cc1ccc(S(=O)(=O)NC(=O)Nc2ccc(F)c(F)c2)cc1,-3,0,-2,-3,x,x,x
Cc1ccc(/C=[N+](\[O-])c2ccc(N(C)C)cc2)c2nsnc12,16,-7,14*,0,10*,-38,11
Cc1cc(-c2n[nH]c(=S)n2/N=C/c2cccs2)n[nH]1,8,3,38*,-1,2,-8,1
O=C(c1ccccc1)c1ccc(O)c(O)c1O,-9,11,22*,17,2,-8,42*
CCN(CC)c1ccc(C=Nn2c(-c3cc(C)[nH]n3)n[nH]c2=S)cc1,1,-2,-4,-1,x,x,x
CCOC(=O)NNC1CC(=O)N(c2ccccc2)C1=O (stereo not drawn),4,3,18*,0,1,-5,2
COc1cc(CNc2ncnc3c2ncn3[C@H]2CN(Cc3cccc(C(F)(F)F)c3)C[C@@H](COC(C)=O)O2)cc(OC)c1OC,2,-4,38*,0,1,-7,-8
O=C(NCc1ccco1)c1ccc(S(=O)(=O)N2CCOCC2)cc1,11,0,14*,12,2,-8,20*
CCCCNC(=O)C[C@H]1C[C@@]2(C(=O)OC)C(=C[C@H](C(C)C)O[C@@H]2C2CC2)N(Cc2ccc3c(c2)OCO3)C1=O,-3,5,-3,-2,x,x,x
